Screens (PubChem BioAssay)
rRNA inh HTS – reduced GFP signal of wild-type E. coli, primary screen, bacterial rRNA inhibitor project, GFP/RFP fluorescence, OD600, single point; E. coli WT GFP vs humanized-ribosome RFP mutants, 24 h; hits give low values; DMSO median 0, no signal -100; GFP signal change (wild-type ribosome), % (no concentration beside the values); 1.6% of 350,000 active; AID 720706, 2013;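 active = significant combined selectivity score with lowered wild-type GFP, culture density cut under 30%, mutant RFP and density less affected; inactive = any of these conditions unmet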
Cneo AK release – Cryptococcus neoformans cell lysis inducers, primary screen, AK release luminescence, single concentration | C. neoformans lysis, adenylate kinase release luminescence, 4 h; normalised: neutral wells 0, clomiphene wells 100 | lysis activity, % at 15 µM | 0.2% of 360,000 active | AID 651654, 2012;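 active = mean lysis activity across replicates of at least 80%, whatever share of replicates individually reach that level; inactive = mean lysis activity below 80%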
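Material – Cryptococcus neoformans yeast cells · Quantity – 5 × 10^6 yeast cells/mL · Buffer or medium – YPD medium · Compound – single dose · Timing – 4 h static compound exposure, 37 °C, read 1 h post-reagent · Signal – adenylate kinase release luminescence · Read-out basis – lysis from increased AK signal · Benchmarks – Clomiphene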
DENV2 CPE – inhibitors of DENV2 cytopathic effect, primary screen, cell-based, plate reader, single concentration | DENV2-infected cells, cytopathic effect rescue | CPE inhibition, % at 9.99 µM | 1.7% of 350,000 active | AID 651640, 2012; in the data active = CPE inhibition above about 20%, passing the limit was not always enough; inconclusive = no clear call, values can overlap the other calls; tested in BHK-21 cells;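 note: 0% = median of neutral control wells and 100% = median of positive control wells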
MLL AF4-AF9 inh – inhibitors of AF4 peptide binding to AF9, primary screen, biochemical, AlphaScreen, biotin-AF4 peptide, FLAG-AF9, single point; AID 651704, 2012; inhibition, % at 10 µM; Protein AF-9 (Homo sapiens), P42568; 0.47% of 350,000 active;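 active = every replicate reaching a set inhibition limit, whatever the replicate mean, cut at about 25% in these data; inconclusive = mean inhibition reaches that limit but some replicates miss it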;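 note: 0% = plate neutral control median and 100% = total signal loss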
Target sequence (P42568 whole entry, looked up): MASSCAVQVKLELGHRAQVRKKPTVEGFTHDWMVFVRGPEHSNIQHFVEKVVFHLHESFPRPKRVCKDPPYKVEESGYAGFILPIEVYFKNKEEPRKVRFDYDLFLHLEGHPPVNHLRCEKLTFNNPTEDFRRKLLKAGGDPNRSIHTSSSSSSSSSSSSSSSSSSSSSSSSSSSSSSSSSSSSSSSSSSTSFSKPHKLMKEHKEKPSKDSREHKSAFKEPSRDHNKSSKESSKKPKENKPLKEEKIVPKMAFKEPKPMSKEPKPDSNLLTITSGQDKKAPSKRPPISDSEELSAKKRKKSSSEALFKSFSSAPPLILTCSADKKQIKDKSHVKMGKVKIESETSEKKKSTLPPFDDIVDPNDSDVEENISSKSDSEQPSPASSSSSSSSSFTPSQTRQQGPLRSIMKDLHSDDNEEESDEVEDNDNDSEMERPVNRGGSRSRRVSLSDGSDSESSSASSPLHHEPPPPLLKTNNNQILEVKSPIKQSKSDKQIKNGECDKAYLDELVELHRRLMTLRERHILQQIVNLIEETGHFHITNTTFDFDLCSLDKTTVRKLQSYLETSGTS
PfHsp90 set2 – growth inhibition of PfHsp90-expressing yeast, primary screen, antimalarial PfHsp90 inhibitor project, S. cerevisiae, BacTiter-Glo luminescence, single point, set 2; 0.32% of 310,000 active; inhibition, % at 9.4 µM; BacTiter-Glo ATP, 48 h; yeast lacking PDR1 and PDR3 efflux regulators; AID 504621, 2011;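 active = every replicate shows inhibition above about 80%, whatever the replicate mean, limit read from the data; inconclusive = mean inhibition reaches the set limit but some replicate falls short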;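 note: 0% = DMSO neutral controls and 100% = 20 µM radicicol positive controls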
S100A4 inh HTS – inhibitors of S100A4-myosin IIA peptide binding, primary screen, biochemical, fluorescence polarization, TAMRA-MyoIIA peptide; Protein S100-A4 (Homo sapiens), P26447; inhibition, % at 10.7 µM; 0.14% of 360,000 active; AID 652163, 2013;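 active = mean inhibition of at least 70% across replicates, with every replicate also reaching that level; inconclusive = mean inhibition reaches 70% but some replicates fall short; inactive = mean inhibition below 70%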
Target sequence (P26447 whole entry, looked up): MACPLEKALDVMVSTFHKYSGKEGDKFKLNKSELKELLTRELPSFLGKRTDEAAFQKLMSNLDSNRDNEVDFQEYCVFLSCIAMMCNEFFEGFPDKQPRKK
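System – human S100A4 monomer protein, biochemical binding assay · Buffer or medium – Calcium-containing HEPES buffer, pH 7.2 · Timing – 5 min between mix addition and reading · Also added – TAMRA-labelled myosin IIA heavy-chain peptide probe, 5 nM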
* marks the source's active call; other numbers are inactive results; u = inconclusive; x = no result shown; ! = a repeat was not active. In the library only some 3.2% were active in any assay of this set; here they are far more common.

SMILES	rRNA inh HTS	Cneo AK release	DENV2 CPE	MLL AF4-AF9 inh	PfHsp90 set2	S100A4 inh HTS
NC(=NCc1ccccc1)NN=Cc1ccnc2ccccc12	3	x	6	27*	x	1
CCc1cccc(C)c1NC(=S)NCC1CCN(c2ccc(OC)cc2)C1 (configuration not stated)	-13	3	-2	u	-38	2
C[C@H](CO)N1C[C@H](C)[C@@H](CN(C)C(=O)c2cnccn2)Oc2ncc(C#CCC3CCCC3)cc2C1=O	-1	2	36*	-1	x	6
Cn1c(CO)c(-c2ccccc2)c2cc([N+](=O)[O-])ccc21	x	0	x	x	6	x
CCOC(=O)N1CCN(CCC(=O)Nc2ccc(F)c(F)c2)CC1	-6	6	0	-2	6	-1
Cc1ccc(CNC(=O)CCc2c(C)[nH]c(=O)c(C#N)c2C)cc1	12	9	u	0	18	-4
O=C1c2ccccc2C(=O)N1CC(=O)N1c2ccccc2Sc2ccc(C(F)(F)F)cc21	6	4	35*	-1	1	0
C#Cc1ccc([C@H]2C=C(C(=O)OCC=C)O[C@@H](OCC)[C@@H]2CCCO)cc1	3	-5	49*!	0	x	-2
Cc1cc(C[n+]2cc(Cl)ccc2N)c2ncccc2c1	16	2	8	1	0	-22
O=C(O)CCCCCCCCc1cn(CCc2c[nH]c3ccccc23)nn1	-9	-1	21*	3	x	-7
Cc1cccc(C)c1NC(=O)C1c2ccccc2OCC(=O)N1Cc1ccc2c(c1)OCO2 (configuration not stated)	-22*	x	-4	0	x	-14
COc1ccc(-c2ccc3n(c2=O)C[C@H]2N[C@@H]3[C@@H](C(=O)N3CCCCC3)[C@@H]2CO)cc1	1	x	-2	-2	x	5
CCCNC(=O)N[C@@H]1CC[C@H](CC(=O)NC2CCC2)O[C@@H]1CO	2	1	-2	3	x	2
COc1ccccc1-c1ccc2n(c1=O)C[C@H]1[C@H](CO)[C@@H](C(=O)N3CCCCC3)N(C)[C@@H]21	3	54	u	-1	x	-5
CN(C)C(=O)c1ccc(-c2ccc([C@@H]3[C@@H](CO)N(C(=O)C4CCC4)[C@H]3C#N)cc2)cc1	1	-9	50*	-1	x	-2
Cc1ccc(S(=O)(=O)N(C)C[C@@H]2Oc3ccc(NC(=O)Nc4ccc(C(F)(F)F)cc4)cc3CC(=O)N([C@@H](C)CO)C[C@H]2C)cc1	5	41	28*	-1	x	4
COc1cccc(/C=N/NC(=O)C(C)n2nc(C)c([N+](=O)[O-])c2C)c1O (configuration not stated)	-22*	x	3	5	5	-1
COc1ccc(-c2c3c(nc4sc(C(=O)Nc5cc(C)on5)c(N)c24)CCC3)cc1	x	-10	x	x	6	x
c1ccc(-c2nnc(-c3ccccn3)nc2NC2CCCCC2)cc1	-56	-1	x	x	103*	0
Cc1ccc(NC(=O)CCc2c(C)nn(-c3ccc(N4CCCCC4)nn3)c2C)cc1	-25*	0	4	2	-3	-1
C[C@H]1CN([C@@H](C)CO)C(=O)c2cc(C#Cc3ccccn3)cnc2O[C@H]1CN(C)Cc1ccncc1	7	94*	u	-10	x	24
CC(=O)Nc1ccc(NS(=O)(=O)c2cc([N+](=O)[O-])ccc2C)cc1	8	x	6	-2	2	-3
O=C(C[C@@H]1C[C@H]2c3cc(NC(=O)c4ccc5c(c4)OCO5)ccc3O[C@H]2[C@H](CO)O1)NC1CCCC1	-3	1	7	1	x	3
Nc1ccc(N=Nc2ccccc2O)c(N)c1	-40*	-3	-3	49*	x	1
O=C(COC(=O)CN1C(=O)NC2(CCCC2)C1=O)Nc1ccc(C(F)(F)F)cc1[N+](=O)[O-]	1	5	32*	9	-17	1
SMILES	rRNA inh HTS	Cneo AK release	DENV2 CPE	MLL AF4-AF9 inh	PfHsp90 set2	S100A4 inh HTS
C[C@@H]1CN([C@H](C)CO)C(=O)c2cc(C#Cc3ccccc3F)cnc2O[C@@H]1CN(C)C(=O)C1CCCCC1	-5	2	4	2	x	19
Cc1cccc(S(=O)(=O)N[C@@H]2CC[C@H](CCNC(=O)CCN3CCCCC3)O[C@H]2CO)c1	-1	-1	-5	-1	x	29
CC1(C(=O)NCc2ccccc2)CN(S(C)(=O)=O)CC(=O)N1CCc1ccc(O)cc1 (configuration not stated)	3	x	26*	1	x	-5
COc1ccc(-n2cc(C(=O)c3cc(Cl)ccc3O)cc(C#N)c2=O)cc1	-34	x	-5	-18	-14	-24
C[C@H](CO)N1C[C@H](C)[C@@H](CN(C)CC2CC2)Oc2c(NC(=O)Nc3ccc(C(F)(F)F)cc3)cccc2C1=O	-8	-4	-2	0	x	0
O=[N+]([O-])c1c(C(Cl)Cl)nn(-c2ccccc2)c1N1CCCC1	-43*	-1	4	22	-4	6
O=C(Nc1ccc(F)cc1)N[C@H]1CC[C@H](CCn2cc(-c3ccc(F)cc3)nn2)O[C@H]1CO	-2	-1	-10	-17	x	9
CC1CCN(CCOCCOc2ccc(Cl)cc2Br)CC1	-30*	-1	4	11	13	1
COc1cc(Nc2ccn3nc(-c4ccc(F)cc4)cc3n2)cc(OC)c1OC	3	-2	1	1	x	1
C[C@H]1CCCCO[C@H](CN(C)C(=O)Nc2ccc(F)cc2)[C@@H](C)CN([C@@H](C)CO)C(=O)c2cc(NS(=O)(=O)c3ccccc3)ccc2O1	-1	-4	53*	4	x	-13
C[C@@H]1CN([C@@H](C)CO)C(=O)CCCn2cc(nn2)CO[C@@H]1CN(C)S(=O)(=O)c1ccc2c(c1)OCCCO2	-1	2	u	-2	x	-112
Cc1cc(Cl)ccc1C(=O)C1CCCN(C(=O)c2ccoc2)C1 (configuration not stated)	-25*	1	3	4	-9	-6
Cc1noc(C)c1NC(=O)N(C)C[C@@H]1OCCCC[C@H](C)Oc2ccc(NS(=O)(=O)c3ccc(Cl)cc3)cc2C(=O)N([C@H](C)CO)C[C@@H]1C	-3	0	32*	-17	x	2
CSc1nc2ccc(NS(=O)(=O)c3ccccc3F)cc2s1	-23	x	0	1	-8	-10
